{
  "source": "paper PMC6875695",
  "about": "(Journal of controlled release : official journal of the …, 2019)",
  "key": {"[1]": {"system": "HIV-1ADA", "assay": "EC50 assay in MDM, HIV-1 RT activity", "format": "cell-based", "conditions": "Human immunodeficiency virus 1, 240 h", "in_short": "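Human monocytes differentiated to macrophages with MCSF (1000 U/mL) for 7 days, then seeded at 0.15 × 10^6 cells/well and kept at 37 °C, 5% CO2. Cells were pretreated 2 h with test compound (0.1–1000 nM) and challenged with HIV-1ADA at MOI 0.1 for 4 h. After a PBS wash they were re-fed drug-containing medium at the same concentrations. Supernatant RT activity was read 10 days post-challenge.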"}, "[2]": {"system": "HIV-1NL4–3-eGFP", "assay": "EC50 assay in CEM-CD4+ T-cells, HIV-1 RT activity", "format": "cell-based", "conditions": "Human immunodeficiency virus 1, T-cell, 240 h"}, "[3]": {"system": "HIV-1", "conditions": "no reference given; cited from earlier work"}},
  "data": [
    {"smiles": "Cc1cc(/C=C/C#N)cc(C)c1Nc1ccnc(Nc2ccc(C#N)cc2)n1", "note": "[RPV, rilpivirine]", "values": [
      {"measurement": "EC50", "setting": "[1]", "value": 1.9, "unit": "nM"},
      {"measurement": "EC50", "setting": "[2]", "value": 0.8, "unit": "nM"},
      {"measurement": "protein-adjusted 90% inhibitory concentration (PA-IC90)", "setting": "[3]", "value": 0.012, "unit": "µg/mL"}
    ]}
  ]
}
